Compound activity from PubChem BioAssay.
Sampled rows, rich in hits. Any-hit rate of the full collection: about 1.2%.
Rin1 Abl inh: human Rin1-Abl interaction inhibition | P00519+Q13671 | TR-FRET Rin1/Abl binding, biochemical | inhibition, % at 7.35 µM | 0.4% of 360,000 active; in the data active = inhibition above about 5%, passing the limit was not always enough
ASAP1 inh: inhibitors of human ASAP1 ArfGAP activity; ASAP1-stimulated ARF1 GTP hydrolysis, GDP FP detection; inhibition, % at 16.5 µM; 0.19% of 360,000 active; AID 624377; in the data active = inhibition above about 25%
Target sequence (Q9ULH1 325-724 limits assumed): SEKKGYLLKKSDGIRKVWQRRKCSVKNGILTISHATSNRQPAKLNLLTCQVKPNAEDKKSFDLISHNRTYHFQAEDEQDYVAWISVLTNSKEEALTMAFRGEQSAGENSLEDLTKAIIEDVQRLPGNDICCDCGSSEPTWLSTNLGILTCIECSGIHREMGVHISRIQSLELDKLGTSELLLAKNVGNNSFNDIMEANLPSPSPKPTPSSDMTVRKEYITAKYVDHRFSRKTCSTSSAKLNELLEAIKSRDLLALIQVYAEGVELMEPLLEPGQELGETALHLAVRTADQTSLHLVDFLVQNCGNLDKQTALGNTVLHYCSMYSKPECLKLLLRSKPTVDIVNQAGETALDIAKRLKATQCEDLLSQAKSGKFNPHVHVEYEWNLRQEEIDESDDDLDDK
ARFGAP1 inhibitor: inhibitors of rat ARFGAP1 | AID 651572 | 0.26% of 360,000 active | inhibition, % at 16.5 µM | Arfgap1-stimulated ARF1 GTP hydrolysis, GDP FP detection | Q62848;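 active = inhibition above a per-plate limit, mean inhibition of low control wells plus 3 SD, cut at about 25% in these data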
Target sequence (Q62848 1-136 limits assumed): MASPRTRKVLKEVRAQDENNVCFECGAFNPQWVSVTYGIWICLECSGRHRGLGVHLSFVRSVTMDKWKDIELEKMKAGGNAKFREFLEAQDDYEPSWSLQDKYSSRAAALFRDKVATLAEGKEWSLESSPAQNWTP
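Material: truncated rat Arfgap1 GAP domain; Incubation: compound-enzyme preincubation 20 min, reaction 120 min, detection 60 min, 25 °C; Read-out: percent inhibition of Arfgap1-stimulated GTP hydrolysis; Technique: FP, GDP Alexa 633 tracer displaced from anti-GDP antibody, 620/688 nm; Controls: No-Arfgap1 wells (100%) versus DMSO full-reaction wells (0%); Replication: single well per compound.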
GalR3 antagonist: human GalR3 antagonism | O60755 | HEK293 GalR3-CNG cAMP membrane potential fluorescence; galR3 body fused to GalR1 C-terminus | inhibition, % at 3 µM | 0.44% of 360,000 active;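 active = inhibition above the screen-wide average plus 3 SD, cut at about 13% in these data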;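 also: forskolin and galanin both at EC90 stimulate the cells; cAMP rise reported by CNG channel membrane potential dye signal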
A number is an active result; – = inactive; · = no result given.

SMILES	Rin1 Abl inh	ASAP1 inh	ARFGAP1 inhibitor	GalR3 antagonist
COc1ccc(-n2c(N)c(C(=O)NCc3ccco3)c3nc4ccccc4nc32)cc1	–	–	–	–
O=S1(=O)N[C@@H](Cc2ccccc2)COc2cccc(N3CCCC3)c21	·	–	–	–
O=c1c2ccccc2nc(/C=C/c2c[nH]c3ccccc23)n1CCO	–	–	–	–
COC(=O)C1=C(C)N(Cc2ccc(Br)cc2)C(=S)NC1c1cccc(OC)c1 (stereo not given)	·	–	–	–
c1ccc(CN2CCN(c3ncnc4c3[nH]c3ccccc34)CC2)cc1	–	–	–	60.1
C[C@H]1O[C@@H](O[C@H]2[C@@H](O)C[C@H](O[C@H]3[C@@H](O)C[C@H](O[C@H]4CC[C@@]5(C)[C@H](CC[C@@H]6[C@@H]5C[C@@H](O)[C@]5(C)[C@@H](C7=CC(=O)OC7)CC[C@]65O)C4)O[C@@H]3C)O[C@@H]2C)C[C@H](O)[C@@H]1O	–	–	–	23.4
O=c1cc(-c2ccccc2)oc2cc(O)c(O)c(O)c12	20.6	–	–	–
CCN(CC)CCNc1ncnc2c1sc1nc(N3CCOCC3)c3c(c12)CC(C)(C)SC3	17.5	–	–	–
Cc1cc2c(c(=O)o1)[C@@]1(C(=O)N(C)c3ccccc31)C1=C(CC(C)(C)CC1=O)O2	·	–	–	–
O=C(Nc1ccc(CN2CCOCC2)cc1)c1ccc(-c2cccc([N+](=O)[O-])c2)o1	–	37.0	36.7	–
O=C(NC1(O)C(=O)c2ccccc2C1=O)c1ccc(C(F)(F)F)cc1	18.0	–	–	–
Cc1ccccc1C(=O)N[C@H](C(=O)N1CCC[C@H]1C(=O)NC1CCCC1)C1CCCCC1	·	–	–	–
CCCCCCCCCCn1ccc(=N)cc1	–	–	–	97.0
CCOC(=O)N1CCN(C(=O)C2CCCN(Cc3nc(-c4ccc(Cl)cc4)oc3C)C2)CC1 (stereo not given)	–	–	–	82.0
O=C(c1nnsc1S(=O)(=O)c1ccc(Cl)cc1)N1CCOCC1	–	–	–	21.8
COc1cc2c(cc1OC)CN(C(=O)c1ccc(Br)o1)CC2	–	–	–	–
Cc1cccc(CSC(Nc2ccc(F)cc2)=C(C#N)C#N)c1	–	–	–	–
C[C@@H]1CN([C@H](C)CO)C(=O)c2cc(NC(=O)Nc3ccc(C(F)(F)F)cc3)ccc2O[C@H]1CN(C)S(=O)(=O)c1cccs1	–	26.0	–	–
Clc1ccc(-c2csc(NCC3CCCO3)n2)cc1 (stereo not given)	·	–	–	–
CCOc1ccc(-n2c(SCc3ccc(C#N)cc3)nnc2-c2cccnc2)cc1	–	–	–	63.5
NCCNC(=O)Cc1cccc(NC(=O)Cc2ccc(Nc3ncnc4c3ncn4[C@@H]3O[C@H](CO)[C@@H](O)[C@H]3O)cc2)c1	17.2	–	–	·
COc1cccc(/C=N/NC(=O)NC23CC4CC(CC(C4)C2)C3)c1O	8.1	·	·	·
Cc1cccc(NC(=O)c2nc[nH]c2C(=O)N(C)CCO)c1	·	–	–	–
CN(C)c1ccc(C=c2c3ccccc3n3c2c2ccccc2[n+]3C)cc1	–	59.4	95.0	–
Cc1nc(N2CCOCC2)c2c(C)c(C(=O)Nc3ccc(F)cc3Cl)sc2n1	–	–	–	13.5
SMILES	Rin1 Abl inh	ASAP1 inh	ARFGAP1 inhibitor	GalR3 antagonist
Oc1ccc(CNc2ccccc2F)c2cccnc12	–	–	–	–
COc1ccc(C2NCCc3c2[nH]c2ccccc32)cc1CN1CCc2cc(OC)c(OC)cc2C1C (stereo not given)	7.3	·	·	·
COc1cc2c(cc1OC)CN(CC(=O)Nc1cccc([N+](=O)[O-])c1)CC2	–	–	–	–
O=C(N[C@H](C(=O)N1CCC[C@H]1C(=O)NC1CCCC1)C1CCCCC1)c1ccc(Cl)c(Cl)c1	·	–	–	–
c1ccc(-c2nn3c(C4CCCCC4)nnc3s2)cc1	–	–	–	–
CCN(CC)CC(C)(C)C(=O)/C=C/c1ccc(/C=C/C(=O)C(C)(C)CN(CC)CC)cc1	–	–	–	36.2
COc1cc2c(cc1OC)/C(=C/C(=O)c1cccc([N+](=O)[O-])c1)NCC2	–	–	–	–
CN(Cc1ccccc1)C1=CC(=[N+]2CCCCC2)CC(C)(C)C1	–	–	–	41.6
O=C(NCCCn1ccnc1)C(=O)NCC(c1ccco1)N1CCN(c2ccc(F)cc2)CC1 (stereo not given)	–	–	–	12.8
CC1(C)CC(N2CCCC2)=CC(=[N+]2CCCC2)C1	–	–	–	–
CN(C)c1ccc2nc3ccc(=O)cc-3sc2c1	14.0	–	–	–
COC(=O)c1ccc(N)cc1O	–	–	–	–
Cc1nc2ccccc2nc1N1CCOCC1	–	–	–	–
O=c1[nH]c2ccccc2c(O)c1O	20.5	–	–	–
O=C(/C=C/c1cc(Br)ccc1O)c1ccco1	–	–	–	28.0
Brc1ccc(N2O[C@H]3C=C[C@@H]2C3)nc1	·	–	–	–
COC(=O)c1ccc(=O)c2nc3/c(=C/O)c(O)cc(=O)c3[nH]c12	37.9	–	–	–
Nc1c(C(=O)NCc2ccco2)c2nc3ccccc3nc2n1CCc1ccc(F)cc1	15.4	–	–	–
CC(=O)c1sc(Nc2ccccn2)nc1C	–	–	26.2	–
CCOc1ccccc1NC(=O)Cn1cnc2c(nnn2-c2cccc(OC)c2)c1=O	–	–	–	·
COC(=O)c1cccc(-c2ccc(C(c3c(C)[nH][nH]c3=O)c3c(C)[nH][nH]c3=O)o2)c1	–	25.8	31.8	–
Cc1cc(/C=C2/SC(=S)N(c3ccc([N+](=O)[O-])cc3)C2=O)c(C)n1-c1cccnc1	–	–	–	–
CC1(C)Cc2c(c(N3CCCC3)nc3sc4c(N5CCN(CCO)CC5)ncnc4c23)CO1	–	–	–	–
COC(=O)[C@]12C[C@H](CC(=O)NCc3ccc(C)o3)C(=O)N(Cc3ccccc3)C1=C[C@H](C(C)(C)C)O[C@@H]2C	·	–	–	–
Cc1nc2ccc(NS(=O)(=O)c3ccc4c(c3)OCCO4)cc2s1	–	–	–	102.5
SMILES	Rin1 Abl inh	ASAP1 inh	ARFGAP1 inhibitor	GalR3 antagonist
O=C(CSc1nc2nn(-c3ccccc3)c(=O)c-2c2n1CCCCC2)c1ccc(O)c(O)c1	16.1	·	·	·
NC(=S)N=Nc1c(O)cc(O)c2[nH]c(=O)ccc12	14.5	–	–	–
O=S(=O)(O)c1cc(O)c2c(O)c(N=Nc3cc(Cl)ccc3O)c(S(=O)(=O)O)cc2c1	10.8	·	·	·
CCOc1ccc(CCNC(=O)Cc2ccc(NC3=NC4CS(=O)(=O)CC4S3)cc2)cc1OCC (stereo not given)	–	–	–	–
COC(=O)c1cc2c(c3c4ccccc4n(S(=O)(=O)c4ccc(C)cc4)c13)C(=O)N(CC(C)C)C2	·	–	–	–
CCO/C=C1/C(=O)N(Cc2ccccc2)C(=O)c2ccccc21	–	31.4	–	–
CCCCc1ccc(N/C(N)=N/c2nc(C)cc(C)n2)cc1	–	–	–	40.7
